# Experiments:
# Format in all cases: functional
# [1] = system: HOP-62; assay: Anticancer activity against human HOP62 cells assessed as cell growth promotion at 10^-5 M after 48 hrs by SRB assay relative to control
# [2] = system: NCI/ADR-RES; assay: Anticancer activity against human NCI/ADR-RES cells assessed as cell growth promotion at 10^-5 M after 48 hrs by SRB assay relative to control
# [3] = system: UACC-257; assay: Anticancer activity against human UACC257 cells assessed as cell growth promotion at 10^-5 M after 48 hrs by SRB assay relative to control
# [4] = system: SW-620; assay: Anticancer activity against human SW620 cells assessed as cell growth promotion at 10^-5 M after 48 hrs by SRB assay relative to control
# [5] = system: SF-539; assay: Anticancer activity against human SF539 cells assessed as cell growth promotion at 10^-5 M after 48 hrs by SRB assay relative to control
# [6] = system: MDA-MB-231; assay: Anticancer activity against human MDA-MB-231 cells assessed as cell growth promotion at 10^-5 M after 48 hrs by SRB assay relative to control
# [7] = system: NCI-H322M; assay: Anticancer activity against human NCI-H322M cells assessed as cell growth promotion at 10^-5 M after 48 hrs by SRB assay relative to control
# [8] = system: OVCAR-3; assay: Anticancer activity against human OVCAR3 cells assessed as cell growth promotion at 10^-5 M after 48 hrs by SRB assay relative to control
# [9] = system: U-251; assay: Anticancer activity against human U251 cells assessed as cell growth promotion at 10^-5 M after 48 hrs by SRB assay relative to control
# [10] = system: HCC 2998; assay: Anticancer activity against human HCC2998 cells assessed as cell growth promotion at 10^-5 M after 48 hrs by SRB assay relative to control
# [11] = system: SF-295; assay: Anticancer activity against human SF295 cells assessed as cell growth promotion at 10^-5 M after 48 hrs by SRB assay relative to control
# [12] = system: 786-0; assay: Anticancer activity against human 786-0 cells assessed as cell growth promotion at 10^-5 M after 48 hrs by SRB assay relative to control
# [13] = system: LOX IMVI; assay: Anticancer activity against human LOXIMVI cells assessed as cell growth promotion at 10^-5 M after 48 hrs by SRB assay relative to control
# [14] = system: SF-268; assay: Anticancer activity against human SF268 cells assessed as cell growth promotion at 10^-5 M after 48 hrs by SRB assay relative to control
# [15] = system: SK-MEL-28; assay: Anticancer activity against human SK-MEL-28 cells assessed as cell growth promotion at 10^-5 M after 48 hrs by SRB assay relative to control
# [16] = system: NCI-H226; assay: Anticancer activity against human NCI-H226 cells assessed as cell growth promotion at 10^-5 M after 48 hrs by SRB assay relative to control
# [17] = system: HT-29; assay: Anticancer activity against human HT-29 cells assessed as cell growth promotion at 10^-5 M after 48 hrs by SRB assay relative to control
# [18] = system: HCT-15; assay: Anticancer activity against human HCT15 cells assessed as cell growth promotion at 10^-5 M after 48 hrs by SRB assay relative to control
# [19] = system: IGROV-1; assay: Anticancer activity against human IGROV1 cells assessed as cell growth promotion at 10^-5 M after 48 hrs by SRB assay relative to control
# [20] = system: OVCAR-5; assay: Anticancer activity against human OVCAR5 cells assessed as cell growth promotion at 10^-5 M after 48 hrs by SRB assay relative to control
# [21] = system: NCI-H460; assay: Anticancer activity against human NCI-H460 cells assessed as cell growth promotion at 10^-5 M after 48 hrs by SRB assay relative to control
# [22] = system: HCT-116; assay: Anticancer activity against human HCT116 cells assessed as cell growth promotion at 10^-5 M after 48 hrs by SRB assay relative to control
# [23] = Anticancer activity against human […] cells assessed as cell growth promotion at 10^-5 M after 48 hrs by SRB assay relative to control
# [24] = system: HL-60(TB); assay: Anticancer activity against human HL-60(TB) cells assessed as cell growth promotion at 10^-5 M after 48 hrs by SRB assay relative to control
# How it was run: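 NCI-60 single-dose screen: compound at 10^-5 M, 48 h at 37 °C, 5% CO2; cells grown in RPMI 1640 with 5% FBS and 2 mM L-glutamine, pre-incubated 24 h before dosing. Adherent cells fixed with cold TCA; endpoint is sulforhodamine B protein staining. Percent growth of treated cells is reported relative to untreated control.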
# [25] = system: MDA-MB-468; assay: Anticancer activity against human MDA-MB-468 cells assessed as cell growth promotion at 10^-5 M after 48 hrs by SRB assay relative to control
# [26] = system: PC-3; assay: Anticancer activity against human PC3 cells assessed as cell growth promotion at 10^-5 M after 48 hrs by SRB assay relative to control
# [27] = system: A549; assay: Anticancer activity against human A549 cells assessed as cell growth promotion at 10^-5 M after 48 hrs by SRB assay relative to control
# [28] = Anticancer activity against human Hs 578T cells assessed as cell growth promotion at 10^-5 M after 48 hrs by SRB assay relative to control
# [29] = system: K562; assay: Anticancer activity against human K562 cells assessed as cell growth promotion at 10^-5 M after 48 hrs by SRB assay relative to control
# [30] = system: SN12C; assay: Anticancer activity against human SN12C cells assessed as cell growth promotion at 10^-5 M after 48 hrs by SRB assay relative to control
# [31] = system: CCRF-CEM; assay: Anticancer activity against human CCRF-CEM cells assessed as cell growth promotion at 10^-5 M after 48 hrs by SRB assay relative to control
# [32] = system: SR; assay: Anticancer activity against human SR cells assessed as cell growth promotion at 10^-5 M after 48 hrs by SRB assay relative to control
# [33] = system: UACC-62; assay: Anticancer activity against human UACC62 cells assessed as cell growth promotion at 10^-5 M after 48 hrs by SRB assay relative to control
# [34] = system: NCI-H23; assay: Anticancer activity against human NCI-H23 cells assessed as cell growth promotion at 10^-5 M after 48 hrs by SRB assay relative to control
# [35] = system: COLO 205; assay: Anticancer activity against human COLO205 cells assessed as cell growth promotion at 10^-5 M after 48 hrs by SRB assay relative to control
# [36] = system: MCF7; assay: Anticancer activity against human MCF7 cells assessed as cell growth promotion at 10^-5 M after 48 hrs by SRB assay relative to control
# [37] = system: CAKI-1; assay: Anticancer activity against human Caki1 cells assessed as cell growth promotion at 10^-5 M after 48 hrs by SRB assay relative to control
# [38] = system: Malme-3M; assay: Anticancer activity against human MALME-3M cells assessed as cell growth promotion at 10^-5 M after 48 hrs by SRB assay relative to control
SMILES,Activity [1] [%],Activity [2] [%],Activity [3] [%],Activity [4] [%],Activity [5] [%],Activity [6] [%],Activity [7] [%],Activity [8] [%],Activity [9] [%],Activity [10] [%],Activity [11] [%],Activity [12] [%],Activity [13] [%],Activity [14] [%],Activity [15] [%],Activity [16] [%],Activity [17] [%],Activity [18] [%],Activity [19] [%],Activity [20] [%],other results
O=C(Nc1ccccc1C(=O)Nc1ccc(/C=C/C=C/c2ccccc2)cc1)c1ccccc1,93.96,112,103,107,102,87.48,81.13,88.79,95.87,93.69,58.93,84.31,84.87,98.17,107,84.69,111,73.53,78.34,99.95,Activity [21]: 94.36%; Activity [22]: 84.74%; Activity [23]: 63.43%; Activity [24]: 92.43%; Activity [25]: 81.99%; Activity [26]: 75.75%; Activity [27]: 91.49%; Activity [28]: 80.44%; Activity [29]: 62.47%; Activity [30]: 87.79%; Activity [31]: 53.89%; Activity [32]: 70.89%; Activity [33]: 84.87%; Activity [34]: 91.39%; Activity [35]: 121%; Activity [36]: 100%; Activity [37]: 83.56%; Activity [38]: 78.99%
O=c1c2ccccc2nc(-c2ccco2)n1/N=C/c1ccccc1Cl,-34.84,12.24,82.72,34.38,24.89,52.12,36.23,27.98,37.22,34.89,52.12,26.39,34.24,72.86,38.98,53.52,52.78,62.36,71.23,37.89,Activity [21]: 28.38%; Activity [22]: 24.88%; Activity [23]: 92.65%; Activity [24]: 89.12%; Activity [25]: 78.92%; Activity [26]: 78.23%; Activity [27]: 38.12%; Activity [28]: 83.85%; Activity [29]: 101.3%; Activity [30]: 36.81%; Activity [31]: 83.12%; Activity [32]: 94.12%; Activity [33]: 62.82%; Activity [34]: 64.87%; Activity [35]: 32.76%; Activity [36]: 63.86%; Activity [37]: 62.86%; Activity [38]: 78.64%
O=C(Nc1ccccc1C(=O)Nc1ccc(/C=C/c2ccc(Cl)cc2)cc1)c1ccccc1,105,95.06,94.73,99.16,91.8,81.11,89.27,86.93,60.68,78.38,52.07,75.14,74.93,82.84,101,85.77,89.94,65.81,89.85,123,Activity [21]: 72.92%; Activity [22]: 49.35%; Activity [23]: 56.24%; Activity [24]: 94.11%; Activity [25]: 83.46%; Activity [26]: 65.2%; Activity [27]: 70.02%; Activity [28]: 67.95%; Activity [29]: 57.81%; Activity [30]: 79.73%; Activity [31]: 52.41%; Activity [32]: 81.19%; Activity [33]: 79.67%; Activity [34]: 73.51%; Activity [35]: 124%; Activity [36]: 82.72%; Activity [37]: 90.6%; Activity [38]: 91.75%

# Reference: ChEMBL document CHEMBL1781959, “Synthesis and in vitro antitumor activity of substituted quinazoline and quinoxaline derivatives: search for anticancer agent” (Eur J Med Chem, 2011)
